We go through one compound from ChEMBL document CHEMBL4184325, “Discovery of 4,7-Diamino-5-(4-phenoxyphenyl)-6-methylene-pyrimido[5,4- b]pyrrolizines as Novel Bruton's Tyrosine Kinase Inhibitors” (J Med Chem, 2018).

The subject of data set [1] is TMD8. The data set can be described thus: Cell cycle arrest in human TMD8 cells assessed as accumulation at S phase at 1 nM after 48 hrs by propidium iodide staining-based flow cytometric method (reference value: 34.15%). The format is functional. Background: Flow cytometry measures light scatter and fluorescence of single cells or particles in a stream.
The nature of data set [2]: Drug metabolism in mouse liver microsomes assessed as N-((S)-4-amino-6-methylene-5-(4-phenoxyphenyl)-7,8-dihydro-6H-pyrimido[5,4-b]pyrrolizin-7-yl)-2,3-dihydroxypropanamide formation after 3 hrs. The data set is classed as ADME, microsome. A general note: Liver microsomes are vesicles of endoplasmic reticulum, rich in cytochrome P450 enzymes.
The target of data set [3] is Macrophage colony-stimulating factor 1 receptor (Homo sapiens, UniProt P07333). Put plainly: Inhibition of recombinant human CSF1R using Poly(Glu, Tyr) 4:1 as substrate after 1 hr by ELISA. The method in brief:
(§1)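 Kinase activity was measured by ELISA on wells precoated with 20 µg/mL poly(Glu,Tyr) 4:1. Enzyme was incubated with compound in 50 mM HEPES pH 7.4, 20 mM MgCl2, 0.1 mM MnCl2, 0.2 mM Na3VO4, 1 mM DTT with 5 µM ATP at 37 °C for 1 h. Phosphotyrosine was detected with PY99 antibody, HRP secondary and OPD, read at A492. IC50 is the mean of duplicates.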
A general note: An ELISA detects its analyte on a solid surface through an enzyme-linked reagent.

Data set [4] deals with TMD8. The data set can be described thus: Cell cycle arrest in human TMD8 cells assessed as accumulation at G1 phase at 1 nM after 48 hrs by propidium iodide staining-based flow cytometric method (reference value: 51.33%). The format is functional.
Data set [5] is described as follows: Drug metabolism in human liver microsomes assessed as N-((S)-4-amino-6-methylene-5-(4-phenoxyphenyl)-7,8-dihydro-6H-pyrimido[5,4-b]pyrrolizin-7-yl)-2,3-dihydroxypropanamide formation after 3 hrs. The data set is classed as ADME, microsome.
The test system of data set [6] is Mus musculus. Put plainly: In vivo inhibition of BTK autophosphorylation at Y223 in human TMD8 cells xenografted in CB17 SCID nude mouse at 15 mg/kg, […] by Western blot method. The format is functional, organism-based.
A short description of data set [7]: Drug metabolism in rat liver microsomes assessed as (S)-N-(4-amino-5-(4-(4-hydroxyphenoxy)phenyl)-6-methylene-7,8-dihydro-6H-pyrimido[5,4-b]pyrrolizin-7-yl)acrylamide formation after 3 hrs. The format is ADME, microsome.
In data set [8] the test system is TMD8. Put plainly: Induction of apoptosis in human TMD8 cells assessed as late apoptotic cells at 100 nM after 72 hrs by Annexin-FITC/propidium iodide staining-based flow cytometric method (reference value: 3.2%). The data set is classed as functional.
In data set [9] the test system is TMD8. The data set can be described thus: Cell cycle arrest in human TMD8 cells assessed as accumulation at S phase at 10 nM after 48 hrs by propidium iodide staining-based flow cytometric method (reference value: 34.15%). The data set is classed as functional.
Data set [10] concerns TMD8. Put plainly: Induction of apoptosis in human TMD8 cells after 72 hrs by Annexin-FITC/propidium iodide staining-based flow cytometric method. The format is functional, cell-based.
Data set [11] deals with T1, Tyrosine-protein kinase Tec (Homo sapiens, UniProt P42680).
T1 sequence (P42680 whole entry): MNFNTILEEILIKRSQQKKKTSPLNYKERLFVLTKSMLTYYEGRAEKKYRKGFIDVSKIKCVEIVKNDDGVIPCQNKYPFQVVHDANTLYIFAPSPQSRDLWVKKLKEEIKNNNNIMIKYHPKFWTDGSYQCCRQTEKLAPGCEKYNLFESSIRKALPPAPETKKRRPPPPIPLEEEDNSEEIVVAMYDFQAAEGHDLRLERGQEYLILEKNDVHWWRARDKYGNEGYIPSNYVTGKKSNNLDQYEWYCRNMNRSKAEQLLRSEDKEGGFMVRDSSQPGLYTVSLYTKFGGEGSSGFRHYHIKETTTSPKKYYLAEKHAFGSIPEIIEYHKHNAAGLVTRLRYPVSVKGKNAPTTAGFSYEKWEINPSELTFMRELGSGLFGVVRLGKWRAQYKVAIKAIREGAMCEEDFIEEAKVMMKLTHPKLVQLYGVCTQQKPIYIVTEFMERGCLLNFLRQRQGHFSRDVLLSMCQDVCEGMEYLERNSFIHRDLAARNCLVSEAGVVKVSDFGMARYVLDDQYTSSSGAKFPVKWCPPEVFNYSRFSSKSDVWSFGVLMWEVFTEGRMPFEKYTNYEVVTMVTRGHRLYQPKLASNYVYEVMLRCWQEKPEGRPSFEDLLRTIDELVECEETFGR
Put plainly: Inhibition of recombinant human TEC using Poly(Glu, Tyr) 4:1 as substrate after 1 hr by ELISA. In outline: as §1

For data set [12], the target named is T2, Tyrosine-protein kinase ITK/TSK (Homo sapiens, UniProt Q08881).
T2 sequence (Q08881 whole entry): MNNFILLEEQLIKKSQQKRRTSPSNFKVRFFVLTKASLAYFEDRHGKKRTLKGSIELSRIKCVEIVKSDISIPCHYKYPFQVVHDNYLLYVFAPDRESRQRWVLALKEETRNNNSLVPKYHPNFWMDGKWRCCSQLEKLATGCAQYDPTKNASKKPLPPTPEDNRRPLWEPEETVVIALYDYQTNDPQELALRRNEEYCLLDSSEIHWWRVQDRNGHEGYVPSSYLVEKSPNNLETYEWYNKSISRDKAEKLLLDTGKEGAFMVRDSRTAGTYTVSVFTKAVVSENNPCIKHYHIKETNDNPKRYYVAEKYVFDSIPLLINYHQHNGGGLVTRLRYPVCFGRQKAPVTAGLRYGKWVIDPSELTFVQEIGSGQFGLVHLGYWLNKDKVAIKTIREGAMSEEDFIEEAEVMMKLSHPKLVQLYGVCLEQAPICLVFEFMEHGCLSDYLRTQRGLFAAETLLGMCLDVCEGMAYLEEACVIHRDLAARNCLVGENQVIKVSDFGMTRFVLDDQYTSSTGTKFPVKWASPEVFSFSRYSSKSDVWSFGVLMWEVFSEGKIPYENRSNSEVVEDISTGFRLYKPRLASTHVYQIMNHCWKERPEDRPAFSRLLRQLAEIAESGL
The data set can be described thus: Inhibition of recombinant human ITK using Poly(Glu, Tyr) 4:1 as substrate after 1 hr by ELISA. The method in brief:
as §1

Data set [13] is described as follows: Drug metabolism in rat liver microsomes assessed as N-((S)-4-amino-6-methylene-5-(4-phenoxyphenyl)-7,8-dihydro-6H-pyrimido[5,4-b]pyrrolizin-7-yl)-2,3-dihydroxypropanamide formation after 3 hrs. The format is ADME, microsome.
A short description of data set [14]: Drug metabolism in mouse liver microsomes assessed as (S,E)-N-(4-amino-6-methylene-5-(4-phenoxyphenyl)-7,8-dihydro-6H-pyrimido[5,4-b]pyrrolizin-7-yl)-3-hydroxyacrylamide formation after 3 hrs. The format is ADME, microsome.
Data set [15] can be described thus: Cmax in rat at 3 mg/kg, po. The data set is classed as ADME, organism-based. The arrangement: dose 3 mg/kg, route oral. Particulars: in vivo. In outline: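 Rats dosed orally at 3 mg/kg; vehicle DMSO, Tween 80, normal saline; values are the average of three determinations.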
The target in data set [16] is T3, Tyrosine-protein kinase BTK (Homo sapiens, UniProt Q06187). Put plainly: Inhibition of recombinant human BTK using Poly(Glu, Tyr) 4:1 as substrate after 1 hr by ELISA.
T3 sequence (Q06187 whole entry): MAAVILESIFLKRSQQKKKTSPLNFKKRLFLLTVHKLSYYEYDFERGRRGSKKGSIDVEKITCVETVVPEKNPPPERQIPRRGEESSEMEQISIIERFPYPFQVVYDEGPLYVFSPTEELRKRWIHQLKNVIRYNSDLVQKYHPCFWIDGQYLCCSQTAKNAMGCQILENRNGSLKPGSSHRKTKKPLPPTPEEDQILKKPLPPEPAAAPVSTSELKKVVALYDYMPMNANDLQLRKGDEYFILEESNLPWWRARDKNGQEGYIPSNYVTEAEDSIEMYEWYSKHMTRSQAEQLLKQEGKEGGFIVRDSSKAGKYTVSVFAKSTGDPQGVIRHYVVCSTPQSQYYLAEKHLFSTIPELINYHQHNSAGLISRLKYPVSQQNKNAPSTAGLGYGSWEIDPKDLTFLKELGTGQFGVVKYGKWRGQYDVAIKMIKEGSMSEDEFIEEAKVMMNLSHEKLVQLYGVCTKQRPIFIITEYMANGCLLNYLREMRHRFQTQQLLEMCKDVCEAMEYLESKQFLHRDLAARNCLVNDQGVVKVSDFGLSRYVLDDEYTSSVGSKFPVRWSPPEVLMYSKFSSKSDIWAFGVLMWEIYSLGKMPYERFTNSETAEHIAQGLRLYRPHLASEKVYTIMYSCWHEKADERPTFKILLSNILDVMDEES
Data set [17] in a line: Drug metabolism in rat liver microsomes assessed as (S,E)-N-(4-amino-6-methylene-5-(4-phenoxyphenyl)-7,8-dihydro-6H-pyrimido[5,4-b]pyrrolizin-7-yl)-3-hydroxyacrylamide formation after 3 hrs. The data set is classed as ADME, microsome.
For data set [18], the target named is T3, Tyrosine-protein kinase BTK. Particulars: TMD8, 1 to 100 nM.

Activity calls are given as the source filed them. The calls are words filed in the database; no cut-off is given here. A value given as a limit tells only on which side of the number the result lay.

Chain of Macrophage colony-stimulating factor 1 receptor (P07333 whole entry): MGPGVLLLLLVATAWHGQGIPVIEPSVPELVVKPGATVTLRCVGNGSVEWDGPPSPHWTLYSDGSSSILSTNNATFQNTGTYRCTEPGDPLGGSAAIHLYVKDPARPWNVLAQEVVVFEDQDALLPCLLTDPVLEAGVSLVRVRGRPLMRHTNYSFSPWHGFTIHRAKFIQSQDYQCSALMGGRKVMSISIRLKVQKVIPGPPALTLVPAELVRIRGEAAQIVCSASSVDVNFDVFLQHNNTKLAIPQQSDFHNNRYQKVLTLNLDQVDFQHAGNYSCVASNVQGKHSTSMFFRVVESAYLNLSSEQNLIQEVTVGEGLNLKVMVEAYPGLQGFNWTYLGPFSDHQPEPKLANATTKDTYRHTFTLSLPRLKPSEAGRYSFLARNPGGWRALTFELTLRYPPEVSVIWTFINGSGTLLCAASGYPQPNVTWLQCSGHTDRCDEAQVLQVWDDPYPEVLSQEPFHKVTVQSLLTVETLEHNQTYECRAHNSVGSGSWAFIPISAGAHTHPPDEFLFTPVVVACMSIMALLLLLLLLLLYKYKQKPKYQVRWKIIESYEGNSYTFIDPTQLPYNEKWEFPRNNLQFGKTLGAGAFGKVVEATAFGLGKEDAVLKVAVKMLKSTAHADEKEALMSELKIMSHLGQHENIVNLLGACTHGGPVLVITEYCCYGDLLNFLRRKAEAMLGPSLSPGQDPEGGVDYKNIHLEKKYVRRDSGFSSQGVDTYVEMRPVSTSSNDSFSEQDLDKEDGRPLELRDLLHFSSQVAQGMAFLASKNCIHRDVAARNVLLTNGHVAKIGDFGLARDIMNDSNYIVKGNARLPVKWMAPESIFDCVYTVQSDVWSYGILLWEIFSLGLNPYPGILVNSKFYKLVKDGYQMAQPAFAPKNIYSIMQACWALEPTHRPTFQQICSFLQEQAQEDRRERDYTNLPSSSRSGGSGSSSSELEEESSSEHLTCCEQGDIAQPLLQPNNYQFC

On to `C=CC(=O)N[C@@H]1Cn2c(c(-c3ccc(Oc4ccccc4)cc3)c3c(N)ncnc32)C1=C`, for which the Activity in [1] was 25.22%; in data set [4], 57.41%; in data set [8], 14.8%; in data set [9], 12.56%; in [10], “Dose-dependent effect”. In addition, the Drug metabolism result in data set [2], in data set [5], in data set [7], in data set [13], in [14] and in data set [17] was “Metabolite_Detected” in each case. For the same compound, the IC50 – broadly, the concentration that gives 50% inhibition – in [3] is > 1000 nM; in data set [11], 1.4 nM; in data set [12], 15.1 nM; in data set [16] it was 0.4 nM. Moreover, the inhibition result in data set [6] and in data set [18] was “Active” in each case. Besides, in data set [15], the highest level (Cmax) was 223 ng/mL.
